The list is not random: actives were taken first. Their share in the collection is about 1.9%.
HCV core dimer = inhibitors of HCV core protein dimerization, primary screen, biochemical, TR-FRET, high-throughput; TR-FRET GST/Flag-core106 dimerization, 1536-well; inhibition, % at 5 µM; 300,000 compounds, 0.33% hits; AID 1899, 2009;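 active means inhibition above the mean of all tested compounds plus 3 SD, set per screening campaign, cut at about 45% in these data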
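System: GST/Flag-tagged HCV core106 proteins. Incubation: compound-protein-antibody incubation 4 h at 22.5 °C. Technique: HTRF with 340 nm excitation, 617/671 nm emission. Medium: KF-containing HEPES buffer, pH 7.45, DTT, CHAPS, BSA. Read-out: inhibition (%) from 671 over 617 nm ratio. Also added: Eu(K)-anti-GST 90 ng/mL plus XL665-anti-Flag 1 µg/mL.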
NadD inh = inhibitors of S. aureus NadD, primary screen, biochemical, colorimetric, uHTS. Nicotinate-nucleotide adenylyltransferase NadD (Staphylococcus aureus N315). purified NadD enzyme, colorimetric absorbance read-out. inhibition, % at 20 µM. 360,000 compounds, 0.78% hits; in the data active means inhibition above about 26%
IMP-1 inhibitor = IMP-1 metallo-beta-lactamase inhibitors, primary screen, biochemical, epi-absorbance readout, Pseudomonas aeruginosa enzyme; purified IMP-1, nitrocefin hydrolysis, epi-absorbance fluorescence; inhibition, % at 5.6 µM; 290,000 compounds, 0.45% hits; AID 1556, 2009;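 active means inhibition above the mean plus 3 SD of all compounds in the same screening run, cut at about 4.5% in these data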;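 further: 0% = IMP-1 with DMSO and 100% = DMSO wells lacking enzyme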
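System: purified IMP-1 / Input: IMP-1 dispensed at 0.2 nM / Medium: 50 mM HEPES pH 7.1, 50 µM ZnSO4, 0.05% Brij 35 / Timing: 15 min enzyme–compound preincubation, then 25 min nitrocefin reaction, 25 °C / Technique: plate fluorescence quenching by hydrolysis product, ex 480/em 530 nm / Repeats: singlicate testing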
VIM-2 inhibitor = VIM-2 metallo-beta-lactamase inhibitors, primary screen, biochemical, epi-absorbance readout, Pseudomonas aeruginosa enzyme | purified VIM-2, nitrocefin hydrolysis, epi-absorbance fluorescence | inhibition, % at 5.6 µM | 290,000 compounds, 0.89% hits | AID 1527, 2009;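 active means inhibition above the mean of all tested compounds plus 3 SD, cutoff set per screening run, cut at about 7.5% in these data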;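 further: red hydrolysis product quenches plate fluorescence so inhibitors raise well fluorescence; 0% = enzyme with DMSO and 100% = DMSO without enzyme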
NadD conf = inhibitors of S. aureus NadD, confirmation, biochemical, colorimetric, single concentration; shares compounds with NadD inh; purified S. aureus NadD, colorimetric enzyme assay; inhibition, % at 20 µM; 2,000 compounds, 13% hits; AID 624309, 2012; in the data active means inhibition mostly above about 42%, no sharp cut-off; inactive means mostly below about 42%
Starred values were filed as active, the others as inactive.

Results for CC(C)(C)OC(=O)C[C@@H]1C/C=C\C[C@H](CC(=O)N(CCO)Cc2ccccc2)C(=O)N[C@@H](Cc2c[nH]c3ccccc23)COC1=O ?
NadD inh: 4

How did O=C(CSc1nc(C2CC2)nc2sc3c(c12)CCCC3)NCc1ccco1 do in these assays?
HCV core dimer: 2; NadD inh: -4; IMP-1 inhibitor: -1; VIM-2 inhibitor: 0

How did Cc1[nH]c2ccc(C(=O)NCCCN3CCCCCC3)cc2c1C do in these assays?
HCV core dimer: -1; NadD inh: 29*; IMP-1 inhibitor: 0; VIM-2 inhibitor: 2; NadD conf: 7

How did C=C1c2cccc(OC)c2O[C@H](C(=O)OCC)[C@@H]1CC(CC)CCCC (stereo partly drawn) do in these assays?
NadD inh: 17

Results for CCc1ccc2[nH]c(=O)c(C3C(C#N)=C(N)Oc4c3ccc3cccnc43)cc2c1 (stereo not drawn) ?
HCV core dimer: 14; NadD inh: 38*; IMP-1 inhibitor: -3; VIM-2 inhibitor: 0; NadD conf: 9

What do the screens show for `COc1cc2c(cc1OC)C(c1ccc(-c3ccc(Cl)cc3Cl)o1)=NCC2`?
HCV core dimer: -11; NadD inh: -2; IMP-1 inhibitor: 0; VIM-2 inhibitor: 3

What do the screens show for `COc1ccc(Cn2c(SCc3cc(C)ccc3C)nc3cc(OC)c(OC)cc3c2=N)cc1`?
HCV core dimer: -4; NadD inh: 39*; IMP-1 inhibitor: -3; VIM-2 inhibitor: -7; NadD conf: -18

How did O=C(Nc1nc(-c2ccco2)c(-c2ccco2)s1)c1c(F)cccc1Cl do in these assays?
NadD inh: 43*; NadD conf: 35

What do the screens show for `NC(=O)[C@H]1CC2(CC(c3cccc(NC(=O)CC(c4ccccc4)c4ccccc4)c3)=NO2)CN1C(=O)CC(c1ccccc1)c1ccccc1` (stereo partly drawn)?
HCV core dimer: 26; NadD inh: 42*; NadD conf: 19

Results for COc1ccc(CC(N)c2csc(NC(=O)c3cc(C(C)(C)C)oc3C)n2)cc1 (stereo not drawn) ?
NadD inh: 33*; NadD conf: -5

What do the screens show for `O=C(NCCc1ccccc1)C1CCCN1S(=O)(=O)c1ccccc1` (stereo not drawn)?
HCV core dimer: -3; NadD inh: -6; IMP-1 inhibitor: -5; VIM-2 inhibitor: -4

What do the screens show for `COc1ccc([C@@H]2CC(=O)[C@@H]3CN(S(=O)(=O)c4ccc(Cl)cc4)[C@H](c4ccc(C)cc4)C[C@@H]3N2S(=O)(=O)c2ccccc2)cc1`?
NadD inh: 30*; NadD conf: 8

Results for CN(C)/C=C(\c1cnc(Cl)s1)S(=O)(=O)c1ccccc1 ?
HCV core dimer: -9; NadD inh: 7; IMP-1 inhibitor: 0; VIM-2 inhibitor: 1

Results for CCn1c2ccccc2c2cc(NC(=O)COC(=O)c3ccccc3F)ccc21 ?
HCV core dimer: 14; NadD inh: -2; IMP-1 inhibitor: -3; VIM-2 inhibitor: 2

Results for COc1cc(C(=O)Nc2nc(-c3cc(C)ccc3C)c(C)s2)ccc1OCC(=O)Nc1ccc(F)cc1 ?
HCV core dimer: 21; NadD inh: 33*; IMP-1 inhibitor: -5; VIM-2 inhibitor: -4; NadD conf: 18

How did O=C(/C=C/Nc1ccc(S(=O)(=O)Nc2ncccn2)cc1)c1ccc(Cl)c(Cl)c1 do in these assays?
HCV core dimer: 1; NadD inh: 40*; IMP-1 inhibitor: -3; VIM-2 inhibitor: -3; NadD conf: 3

What do the screens show for `O=C(COC(=O)c1cc(-c2ccco2)nc2ccccc12)NCc1ccccc1`?
HCV core dimer: 27; NadD inh: 46*; IMP-1 inhibitor: -2; VIM-2 inhibitor: -2; NadD conf: 19

Results for COc1ccccc1-c1cc(C(=O)N/N=C/c2ccc(C)s2)c2ccccc2n1 ?
HCV core dimer: 37; NadD inh: 32*; IMP-1 inhibitor: -5; VIM-2 inhibitor: -4; NadD conf: 16

How did COC(=O)C1=C(C)N=C2SC(C)C(=O)N2C1/C=C/c1ccccc1OC (stereo not drawn) do in these assays?
HCV core dimer: 6; NadD inh: 29*; IMP-1 inhibitor: -2; VIM-2 inhibitor: -7; NadD conf: 44

Results for Clc1ccc(/C=N/NC2=Nc3cccc4cccc2c34)cc1 ?
HCV core dimer: -7; NadD inh: 30*; IMP-1 inhibitor: -2; VIM-2 inhibitor: -3; NadD conf: 17

How did O=C(O)c1ccccc1NS(=O)(=O)c1ccc(NN=Cc2cccc(Cl)c2)c([N+](=O)[O-])c1 do in these assays?
NadD inh: 31*; NadD conf: 11

How did CN(c1ccccc1)S(=O)(=O)c1ccc(Cl)c(C(=O)Nc2ccc(-c3nc4ccccc4[nH]3)cc2)c1 do in these assays?
HCV core dimer: 23; NadD inh: 33*; IMP-1 inhibitor: -3; VIM-2 inhibitor: -3; NadD conf: 40

What do the screens show for `Cc1ccc(C(=O)NN2C(=O)/C(=C/c3cn(C)c4ccccc34)SC2=S)cc1`?
HCV core dimer: 3; NadD inh: 18; IMP-1 inhibitor: -3; VIM-2 inhibitor: -2

What do the screens show for `CCOC(=O)c1cnc(-n2nc(C)cc2C)nc1NNc1nc(C)cc(C)n1`?
HCV core dimer: -6; NadD inh: -1; IMP-1 inhibitor: -4; VIM-2 inhibitor: -1

Results for COc1ccc(-c2cc(C)no2)cc1S(=O)(=O)N1CCCN(Cc2ccccc2Cl)C1 ?
HCV core dimer: 5; NadD inh: -3; IMP-1 inhibitor: -2; VIM-2 inhibitor: 0

What do the screens show for `CCn1c2ccccc2c2cc(NC(=O)COC(=O)c3cc(S(N)(=O)=O)c(Cl)cc3Cl)ccc21`?
HCV core dimer: 28; NadD inh: 41*; IMP-1 inhibitor: -3; VIM-2 inhibitor: -3; NadD conf: 26

Results for Cc1nc(Nc2ccc(Cl)c(Cl)c2)sc1C(/C=C/c1ccc2c(c1)OCO2)=NNc1ccc([N+](=O)[O-])cc1[N+](=O)[O-] ?
NadD inh: 48*; NadD conf: 0

How did O=C(NCCc1ccc(F)cc1)c1cccc2c1C(=O)c1ccc(N3CCC(Cc4ccccc4)CC3)cc1S2(=O)=O do in these assays?
NadD inh: 28*; NadD conf: 5

How did COc1cc(CNCc2ccc(C)cc2)cc(OC)c1OC do in these assays?
HCV core dimer: -9; NadD inh: 1; IMP-1 inhibitor: -2; VIM-2 inhibitor: -2

How did O=c1[nH]c(=O)n(Cc2ccccc2)c2nc(-c3ccco3)cc(C(F)(F)F)c12 do in these assays?
HCV core dimer: 22; NadD inh: 12; IMP-1 inhibitor: -1; VIM-2 inhibitor: -3

Assay outcomes from PubChem BioAssay.
